In ChEMBL document CHEMBL5303300, “EUbOPEN Chemogenomics Library - Multiplex” (2023):
Values joined by “and” are separate entries in the source; they are usually repeats but may differ in a detail not shown here. Equal values may be shown once.

Experiments:
U2OS = assay: Multiplex assay against U2OS; format: toxicity, cell-based; conditions: human, number of replicates 2
Method in brief: (§1)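 Tubulin, mitochondrial-mass and membrane-permeability phenotypes are per cents of healthy-nucleus cells. Cells were gated by CellPathfinder machine learning into Hoechst high-intensity objects or normal cells, normal cells into healthy, pyknosed or fragmented nuclei, and pyknosed cells into mitotic or apoptotic. Before that, live cells stained at seeding with Hoechst33342, BioTracker Green Microtubule Cytoskeleton Dye, MitoTracker Red and Annexin V Alexa Fluor 680 were imaged on a CQ1 microscope at 37°C and 5% CO2 after compound addition.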

Fibroblast = assay: Multiplex assay against human fibroblast; format: toxicity, cell-based; conditions: number of replicates 2; method in brief: as §1
[1] = 12 h, 1 µM, compound concentration 1 uM
[2] = 12 h, 10 µM, compound concentration 10 uM
[3] = 24 h, 1 µM, compound concentration 1 uM
[4] = 24 h, 10 µM, compound concentration 10 uM
[5] = 48 h, 1 µM, compound concentration 1 uM
[6] = 48 h, 10 µM, compound concentration 10 uM

Structure (SMILES): COc1ccc(NC(=O)c2ccc(-c3ccc(-c4noc(C)n4)cc3C)cc2)cc1OCCN(C)C.Cl
- Population Apoptotic (%) (U2OS; [1]): 40% and 45%
- Population Healthy Nuclei (%) (U2OS; [1]): 61% and 83%
- Population Hoechst High Intensity Objects (%) (U2OS; [1]): 0%
- Population Membrane Permeable-Phenotype (%) (U2OS; [1]): 5% and 4%
- Population Mitochondria Different-Phenotype (%) (U2OS; [1]): 5% and 13%
- Population Mitotic Cells (%) (U2OS; [1]): 60% and 55%
- Population Normal (%) (U2OS; [1]): 100%
- Population Pyknosed Nuclei (%) (U2OS; [1]): 16% and 11%
- Population Tubulin-Different-Phenotype (%) (U2OS; [1]): 36% and 40%
- Population Apoptotic (%) (U2OS; [2]): 76% and 60%
- Population Fragmented Nuclei (%) (U2OS; [2]): 10% and 23%
- Population Healthy Nuclei (%) (U2OS; [2]): 43% and 51%
- Population Hoechst High Intensity Objects (%) (U2OS; [2]): 1% and 0%
- Population Membrane Permeable-Phenotype (%) (U2OS; [2]): 34% and 30%
- Population Mitochondria Different-Phenotype (%) (U2OS; [2]): 67% and 85%
- Population Mitotic Cells (%) (U2OS; [2]): 23% and 40%
- Population Normal (%) (U2OS; [2]): 98% and 100%
- Population Pyknosed Nuclei (%) (U2OS; [2]): 46% and 25%
- Population Tubulin-Different-Phenotype (%) (U2OS; [2]): 93% and 100%
- Population Apoptotic (%) (U2OS; [3]): 55% and 51%
- Population Healthy Nuclei (%) (U2OS; [3]): 55% and 78%
- Population Hoechst High Intensity Objects (%) (U2OS; [3]): 2% and 0%
- Population Membrane Permeable-Phenotype (%) (U2OS; [3]): 5%
- Population Mitochondria Different-Phenotype (%) (U2OS; [3]): 15% and 17%
- Population Mitotic Cells (%) (U2OS; [3]): 44% and 48%
- Population Normal (%) (U2OS; [3]): 97% and 99%
- Population Pyknosed Nuclei (%) (U2OS; [3]): 25% and 15%
- Population Tubulin-Different-Phenotype (%) (U2OS; [3]): 35% and 34%
- Population Apoptotic (%) (U2OS; [4]): 63% and 86%
- Population Fragmented Nuclei (%) (U2OS; [4]): 16% and 6%
- Population Healthy Nuclei (%) (U2OS; [4]): 32%
- Population Hoechst High Intensity Objects (%) (U2OS; [4]): 0%
- Population Membrane Permeable-Phenotype (%) (U2OS; [4]): 58% and 79%
- Population Mitochondria Different-Phenotype (%) (U2OS; [4]): 75% and 89%
- Population Mitotic Cells (%) (U2OS; [4]): 36% and 13%
- Population Normal (%) (U2OS; [4]): 100% and 99%
- Population Pyknosed Nuclei (%) (U2OS; [4]): 51% and 61%
- Population Tubulin-Different-Phenotype (%) (U2OS; [4]): 100% and 98%
- Population Apoptotic (%) (U2OS; [5]): 77% and 72%
- Population Fragmented Nuclei (%) (U2OS; [5]): 16% and 7%
- Population Healthy Nuclei (%) (U2OS; [5]): 65% and 77%
- Population Hoechst High Intensity Objects (%) (U2OS; [5]): 2% and 0%
- Population Membrane Permeable-Phenotype (%) (U2OS; [5]): 6%
- Population Mitochondria Different-Phenotype (%) (U2OS; [5]): 3% and 12%
- Population Mitotic Cells (%) (U2OS; [5]): 22% and 27%
- Population Normal (%) (U2OS; [5]): 98% and 100%
- Population Pyknosed Nuclei (%) (U2OS; [5]): 18% and 15%
- Population Tubulin-Different-Phenotype (%) (U2OS; [5]): 37% and 40%
- Population Apoptotic (%) (U2OS; [6]): 95% and 98%
- Population Fragmented Nuclei (%) (U2OS; [6]): 21% and 14%
- Population Healthy Nuclei (%) (U2OS; [6]): 18% and 6%
- Population Hoechst High Intensity Objects (%) (U2OS; [6]): 2% and 1%
- Population Membrane Permeable-Phenotype (%) (U2OS; [6]): 85% and 92%
- Population Mitochondria Different-Phenotype (%) (U2OS; [6]): 71% and 100%
- Population Mitotic Cells (%) (U2OS; [6]): 4% and 1%
- Population Normal (%) (U2OS; [6]): 97% and 98%
- Population Pyknosed Nuclei (%) (U2OS; [6]): 59% and 79%
- Population Tubulin-Different-Phenotype (%) (U2OS; [6]): 100% and 92%
- Population Apoptotic (%) (Fibroblast; [1]): 34% and 50%
- Population Fragmented Nuclei (%) (Fibroblast; [1]): 23% and 26%
- Population Healthy Nuclei (%) (Fibroblast; [1]): 60% and 51%
- Population Hoechst High Intensity Objects (%) (Fibroblast; [1]): 0%
- Population Mitochondria Different-Phenotype (%) (Fibroblast; [1]): 6% and 5%
- Population Mitotic Cells (%) (Fibroblast; [1]): 65% and 50%
- Population Normal (%) (Fibroblast; [1]): 100% and 99%
- Population Pyknosed Nuclei (%) (Fibroblast; [1]): 15% and 21%
- Population Tubulin-Different-Phenotype (%) (Fibroblast; [1]): 39% and 56%
- Total Cell Count (Fibroblast; [1]): 247 and 176
- Population Fragmented Nuclei (%) (Fibroblast; [2]): 14% and 30%
- Population Healthy Nuclei (%) (Fibroblast; [2]): 29% and 48%
- Population Hoechst High Intensity Objects (%) (Fibroblast; [2]): 2% and 0%
- Population Membrane Permeable-Phenotype (%) (Fibroblast; [2]): 14% and 7%
- Population Mitochondria Different-Phenotype (%) (Fibroblast; [2]): 29% and 25%
- Population Normal (%) (Fibroblast; [2]): 97% and 100%
- Population Pyknosed Nuclei (%) (Fibroblast; [2]): 56% and 20%
- Population Tubulin-Different-Phenotype (%) (Fibroblast; [2]): 82% and 72%
- Total Cell Count (Fibroblast; [2]): 117 and 158
- Population Apoptotic (%) (Fibroblast; [3]): 46% and 65%
- Population Fragmented Nuclei (%) (Fibroblast; [3]): 32% and 19%
- Population Healthy Nuclei (%) (Fibroblast; [3]): 58% and 57%
- Population Hoechst High Intensity Objects (%) (Fibroblast; [3]): 2% and 0%
- Population Membrane Permeable-Phenotype (%) (Fibroblast; [3]): 4% and 6%
- Population Mitochondria Different-Phenotype (%) (Fibroblast; [3]): 10% and 9%
- Population Mitotic Cells (%) (Fibroblast; [3]): 53% and 34%
- Population Normal (%) (Fibroblast; [3]): 97% and 99%
- Population Pyknosed Nuclei (%) (Fibroblast; [3]): 9% and 22%
- Population Tubulin-Different-Phenotype (%) (Fibroblast; [3]): 44% and 59%
- Total Cell Count (Fibroblast; [3]): 288 and 170
- Population Apoptotic (%) (Fibroblast; [4]): 94% and 90%
- Population Fragmented Nuclei (%) (Fibroblast; [4]): 13% and 26%
- Population Healthy Nuclei (%) (Fibroblast; [4]): 16% and 10%
- Population Hoechst High Intensity Objects (%) (Fibroblast; [4]): 0%
